Test results reported in publication PMC12699372 (RSC Advances, 2025).

Tests used:
Format in all cases: cell-based
NCM-460 cells = assay: CCK-8 cytotoxicity, normal colon cell line NCM-460; conditions: Homo sapiens, NCM460, 72 h, read-out: IC50 NCM-460, normal human colon cell line NCM-460, 72 h, CCK-8
In short: (§1)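 HCT-116 and HCT-15 were grown in McCoy's 5A, and NCM-460 in RPMI 1640, each with 10% FBS and 1% penicillin-streptomycin at 37 °C, 5% CO2. Cells were seeded at 4 × 10^3 per well overnight, then exposed to graded concentrations of test compound for 72 h. Medium was replaced with fresh medium containing 10% CCK-8; A450 was read after 1 h at 37 °C. […] At least three independent experiments.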

HT-29 cells = assay: CCK-8 anti-proliferation assay, HT-29; conditions: Homo sapiens, HT-29, 72 h, read-out: IC50 HT-29, HT-29 cells, 72 h, CCK-8
HCT-15 cells = assay: CCK-8 anti-proliferation assay, HCT-15; conditions: Homo sapiens, HCT-15, 72 h, read-out: IC50 HCT-15, HCT-15 cells, 72 h, CCK-8
In short: as §1

HCT-116 cells = assay: CCK-8 anti-proliferation assay, HCT-116; conditions: Homo sapiens, HCT-116, 72 h, read-out: IC50 HCT-116, HCT-116 cells, 72 h, CCK-8
In short: as §1

| IC50 (HT-29 cells) | IC50 (HCT-15 cells) | IC50 (HCT-116 cells) | Compound | IC50 (NCM-460 cells) |
| --- | --- | --- | --- | --- |
| 4.02 ± 0.14 µM | 11.7 ± 0.85 µM | 17.9 ± 1.01 µM | CC1(C)C[C@H]2[C@H]1CC[C@]1(C)CCC[C@@]2(n2cc(C(=O)N3CCNCC3)nn2)C1 [NC-16] | 26.1 ± 3.1 µM |
| 3.63 ± 0.611 µM | 13.3 ± 2.01 µM | 1.38 ± 0.21 µM | O=c1[nH]cc(F)c(=O)[nH]1 [5-FU, 5-fluorouracil, reference compound] | 3.94 ± 1.41 µM |
| 45.9 ± 11.1 µM | – | – | CC1(C)C[C@H]2[C@H]1CC[C@]1(C)CCC[C@@]2(n2cc(C(=O)NCCN)nn2)C1 [NC-14] | – |
| 3.17 ± 0.24 µM | 14.9 ± 0.98 µM | 14.7 ± 1.79 µM | CC1(C)C[C@H]2[C@H]1CC[C@]1(C)CCC[C@@]2(n2cc(C(=O)NC3CCNCC3)nn2)C1 [NC-18] | 18.6 ± 4.58 µM |
